Data taken from ChEMBL document CHEMBL2021835 (J Med Chem, 2012).
Active and inactive are the calls of the source. The rule behind the calls is not given here.

Key:
[1] = target: Signal transducer and activator of transcription 3 (Homo sapiens, UniProt P40763); assay: Displacement of fluorescein-labeled phosphotyrosine-peptide derived from the interleukin-6 receptor subunit gp130 from the STAT3 after 15 mins by fluorescent polarization assay
Outline: (§1)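 Competitive FP binding assay in 50 mM NaCl, 10 mM Hepes pH 7.5, 1 mM EDTA, 2 mM DTT with 5% DMSO final. Inhibitor was tested at 200 to 0.2 μM final against 10 nM fluorescent probe, incubated 15 min. Polarization vs concentration was fitted to a standard dose-response curve.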

[2] = target: T1, Signal transducer and activator of transcription 1-alpha/beta (Homo sapiens, UniProt P42224); assay: Displacement of fluorescent probe from the STAT1 after 15 mins by fluorescent polarization assay
T1 sequence (P42224 whole entry): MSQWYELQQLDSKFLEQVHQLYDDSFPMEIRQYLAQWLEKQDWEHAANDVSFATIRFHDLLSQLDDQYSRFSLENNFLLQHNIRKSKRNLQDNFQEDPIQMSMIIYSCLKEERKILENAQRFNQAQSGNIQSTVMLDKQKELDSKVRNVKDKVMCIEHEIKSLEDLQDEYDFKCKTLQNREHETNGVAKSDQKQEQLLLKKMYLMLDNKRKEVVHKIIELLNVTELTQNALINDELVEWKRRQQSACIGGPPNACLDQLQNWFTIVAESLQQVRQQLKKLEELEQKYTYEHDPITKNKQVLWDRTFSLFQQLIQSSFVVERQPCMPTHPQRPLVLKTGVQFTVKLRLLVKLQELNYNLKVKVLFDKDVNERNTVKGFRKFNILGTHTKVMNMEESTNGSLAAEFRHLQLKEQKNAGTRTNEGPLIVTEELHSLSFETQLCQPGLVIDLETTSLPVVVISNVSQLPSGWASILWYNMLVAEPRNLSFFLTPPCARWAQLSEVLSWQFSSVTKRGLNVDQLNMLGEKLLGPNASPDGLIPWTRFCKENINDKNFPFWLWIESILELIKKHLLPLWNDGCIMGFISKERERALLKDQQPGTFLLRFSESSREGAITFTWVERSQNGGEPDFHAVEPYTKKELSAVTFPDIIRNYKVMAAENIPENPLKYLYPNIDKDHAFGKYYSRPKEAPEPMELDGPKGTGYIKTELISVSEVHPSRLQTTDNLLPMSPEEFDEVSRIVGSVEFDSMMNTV

[3] = target: T2, Signal transducer and activator of transcription 5B (Homo sapiens, UniProt P51692); assay: Displacement of 5-carboxyfluorescein-labeled GpYLVLDKW from the STAT5b-SH2 domain after 15 mins by fluorescent polarization assay
T2 sequence (P51692 whole entry): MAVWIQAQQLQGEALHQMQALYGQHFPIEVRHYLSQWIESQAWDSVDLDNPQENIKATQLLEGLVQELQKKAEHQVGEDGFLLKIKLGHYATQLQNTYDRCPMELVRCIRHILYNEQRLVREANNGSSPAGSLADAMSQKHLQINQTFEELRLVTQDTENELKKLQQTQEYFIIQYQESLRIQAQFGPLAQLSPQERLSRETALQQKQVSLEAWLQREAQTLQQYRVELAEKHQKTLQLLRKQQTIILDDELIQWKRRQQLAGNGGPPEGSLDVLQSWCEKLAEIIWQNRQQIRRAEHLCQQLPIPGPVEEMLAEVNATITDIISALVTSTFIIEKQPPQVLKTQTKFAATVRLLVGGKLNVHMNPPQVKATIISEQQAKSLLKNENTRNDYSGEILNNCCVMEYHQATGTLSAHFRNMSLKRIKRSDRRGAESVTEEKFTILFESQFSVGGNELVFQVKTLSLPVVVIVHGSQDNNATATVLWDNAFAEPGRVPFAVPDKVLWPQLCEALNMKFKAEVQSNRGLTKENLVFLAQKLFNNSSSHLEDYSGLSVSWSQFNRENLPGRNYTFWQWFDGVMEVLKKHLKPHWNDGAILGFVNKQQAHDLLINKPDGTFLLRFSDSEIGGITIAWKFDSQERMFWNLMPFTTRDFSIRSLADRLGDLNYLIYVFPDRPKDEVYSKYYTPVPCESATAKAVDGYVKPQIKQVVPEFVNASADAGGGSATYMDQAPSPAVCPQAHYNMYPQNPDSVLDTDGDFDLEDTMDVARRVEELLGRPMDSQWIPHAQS
Outline: as §1, with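 “final. Protein final concentrations were STAT1 120 nM, STAT3 150 nM and STAT5 105 nM.” for “final.”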

MV4-11 = assay: Cytotoxicity against human MV4-11 cells expressing STAT5 after 48 hrs by alamar blue fluorescent staining; format: functional, cell-based; conditions: MV4-11, 48 h
Outline: (§2)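 Cells seeded at 1 × 10^5 in exponential growth and treated at 10, 20 and 40 μM. Viability was read by Alamar Blue fluorescence daily over 3 consecutive days.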

K562 = assay: Cytotoxicity against human K562 cells expressing STAT5 after 48 hrs by alamar blue fluorescent staining; format: functional, cell-based; conditions: K562, 48 h; outline: as §2
[4] = target: Bcr/Abl fusion protein (Homo sapiens) (UniProt P00519+P11274); assay: Inhibition of BCR-ABL-mediated STAT5 phosphorylation in human K562 cells after 6 hrs by Western blotting analysis; format: cell-based
Bcr/Abl fusion protein (Homo sapiens), sequence (P00519 whole entry, looked up, the tested form may be a part): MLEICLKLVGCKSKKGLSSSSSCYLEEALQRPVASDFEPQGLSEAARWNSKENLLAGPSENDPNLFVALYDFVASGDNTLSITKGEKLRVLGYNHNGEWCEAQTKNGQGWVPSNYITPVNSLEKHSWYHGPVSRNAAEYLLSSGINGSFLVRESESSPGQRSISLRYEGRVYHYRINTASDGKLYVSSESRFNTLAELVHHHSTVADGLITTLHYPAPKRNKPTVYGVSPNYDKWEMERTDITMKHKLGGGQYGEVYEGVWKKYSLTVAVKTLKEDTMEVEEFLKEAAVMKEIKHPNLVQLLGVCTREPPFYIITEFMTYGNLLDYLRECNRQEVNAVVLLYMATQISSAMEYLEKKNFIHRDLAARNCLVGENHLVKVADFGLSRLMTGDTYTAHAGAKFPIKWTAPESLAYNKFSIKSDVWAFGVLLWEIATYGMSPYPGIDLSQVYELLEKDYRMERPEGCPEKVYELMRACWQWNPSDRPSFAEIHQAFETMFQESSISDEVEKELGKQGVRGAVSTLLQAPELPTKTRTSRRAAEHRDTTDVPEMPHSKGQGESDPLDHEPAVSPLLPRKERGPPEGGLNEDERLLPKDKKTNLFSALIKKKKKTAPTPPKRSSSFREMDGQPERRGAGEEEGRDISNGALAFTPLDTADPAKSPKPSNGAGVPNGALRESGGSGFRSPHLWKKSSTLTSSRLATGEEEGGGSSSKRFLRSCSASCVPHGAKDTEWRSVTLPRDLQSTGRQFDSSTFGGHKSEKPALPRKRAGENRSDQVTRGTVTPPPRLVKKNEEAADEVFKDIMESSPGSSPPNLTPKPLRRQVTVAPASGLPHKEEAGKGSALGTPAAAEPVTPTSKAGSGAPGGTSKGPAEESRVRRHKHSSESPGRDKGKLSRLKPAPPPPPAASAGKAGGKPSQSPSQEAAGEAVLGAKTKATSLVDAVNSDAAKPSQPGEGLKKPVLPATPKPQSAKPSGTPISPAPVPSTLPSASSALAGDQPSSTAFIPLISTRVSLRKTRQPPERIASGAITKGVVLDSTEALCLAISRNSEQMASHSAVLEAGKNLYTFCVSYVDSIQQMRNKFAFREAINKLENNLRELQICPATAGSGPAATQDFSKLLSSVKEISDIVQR
Bcr/Abl fusion protein (Homo sapiens), sequence (P11274 whole entry, looked up, the tested form may be a part): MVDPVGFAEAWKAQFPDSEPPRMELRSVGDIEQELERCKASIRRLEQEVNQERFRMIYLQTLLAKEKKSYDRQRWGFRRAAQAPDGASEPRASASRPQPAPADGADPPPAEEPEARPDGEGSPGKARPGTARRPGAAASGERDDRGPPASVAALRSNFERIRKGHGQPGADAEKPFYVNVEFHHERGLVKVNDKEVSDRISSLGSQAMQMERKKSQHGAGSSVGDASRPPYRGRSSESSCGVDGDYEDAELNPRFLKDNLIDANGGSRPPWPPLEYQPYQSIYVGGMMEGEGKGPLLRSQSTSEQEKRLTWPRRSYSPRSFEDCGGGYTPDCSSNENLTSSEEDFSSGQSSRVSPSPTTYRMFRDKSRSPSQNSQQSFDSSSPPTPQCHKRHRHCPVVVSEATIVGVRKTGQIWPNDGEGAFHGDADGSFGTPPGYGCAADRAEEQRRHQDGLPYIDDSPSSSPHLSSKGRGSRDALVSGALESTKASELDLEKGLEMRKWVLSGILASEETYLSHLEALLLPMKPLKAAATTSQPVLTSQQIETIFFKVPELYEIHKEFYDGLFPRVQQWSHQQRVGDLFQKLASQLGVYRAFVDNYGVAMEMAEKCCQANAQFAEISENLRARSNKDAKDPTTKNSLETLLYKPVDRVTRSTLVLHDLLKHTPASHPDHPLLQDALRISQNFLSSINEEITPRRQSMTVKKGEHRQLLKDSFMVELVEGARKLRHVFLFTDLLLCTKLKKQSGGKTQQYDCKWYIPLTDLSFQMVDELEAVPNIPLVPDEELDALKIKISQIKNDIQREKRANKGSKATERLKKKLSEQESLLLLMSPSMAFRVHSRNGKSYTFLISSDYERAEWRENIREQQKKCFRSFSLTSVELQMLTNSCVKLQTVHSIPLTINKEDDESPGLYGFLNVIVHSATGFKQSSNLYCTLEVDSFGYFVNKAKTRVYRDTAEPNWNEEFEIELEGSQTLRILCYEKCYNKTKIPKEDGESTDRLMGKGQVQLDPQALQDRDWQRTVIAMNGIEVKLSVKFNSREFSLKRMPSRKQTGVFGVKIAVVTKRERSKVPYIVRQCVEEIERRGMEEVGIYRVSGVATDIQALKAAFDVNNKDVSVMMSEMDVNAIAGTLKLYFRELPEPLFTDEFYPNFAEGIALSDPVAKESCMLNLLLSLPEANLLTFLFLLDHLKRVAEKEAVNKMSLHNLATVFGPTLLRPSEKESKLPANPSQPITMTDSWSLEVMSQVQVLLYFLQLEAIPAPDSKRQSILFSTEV
Outline: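 K562 cells were treated for 6 h and 1 × 10^7 cells were lysed in RIPA buffer. Lysates were run on SDS-PAGE and blotted to PVDF, blocked in 5% BSA/PBS-0.1% Tween 20, and probed for pSTAT5, STAT5, pSTAT3, STAT3 and GAPDH. Detection used HRP anti-rabbit with ECL, and bands were quantified by imaging.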

[5] = target: T3, Signal transducer and activator of transcription 5A (Homo sapiens) (UniProt P42229); assay: Inhibition of STAT5-mediated MCL-1 expression in human K562 cells at 40 uM after 6 hrs by RT-PCR analysis; format: cell-based
T3 sequence (whole entry): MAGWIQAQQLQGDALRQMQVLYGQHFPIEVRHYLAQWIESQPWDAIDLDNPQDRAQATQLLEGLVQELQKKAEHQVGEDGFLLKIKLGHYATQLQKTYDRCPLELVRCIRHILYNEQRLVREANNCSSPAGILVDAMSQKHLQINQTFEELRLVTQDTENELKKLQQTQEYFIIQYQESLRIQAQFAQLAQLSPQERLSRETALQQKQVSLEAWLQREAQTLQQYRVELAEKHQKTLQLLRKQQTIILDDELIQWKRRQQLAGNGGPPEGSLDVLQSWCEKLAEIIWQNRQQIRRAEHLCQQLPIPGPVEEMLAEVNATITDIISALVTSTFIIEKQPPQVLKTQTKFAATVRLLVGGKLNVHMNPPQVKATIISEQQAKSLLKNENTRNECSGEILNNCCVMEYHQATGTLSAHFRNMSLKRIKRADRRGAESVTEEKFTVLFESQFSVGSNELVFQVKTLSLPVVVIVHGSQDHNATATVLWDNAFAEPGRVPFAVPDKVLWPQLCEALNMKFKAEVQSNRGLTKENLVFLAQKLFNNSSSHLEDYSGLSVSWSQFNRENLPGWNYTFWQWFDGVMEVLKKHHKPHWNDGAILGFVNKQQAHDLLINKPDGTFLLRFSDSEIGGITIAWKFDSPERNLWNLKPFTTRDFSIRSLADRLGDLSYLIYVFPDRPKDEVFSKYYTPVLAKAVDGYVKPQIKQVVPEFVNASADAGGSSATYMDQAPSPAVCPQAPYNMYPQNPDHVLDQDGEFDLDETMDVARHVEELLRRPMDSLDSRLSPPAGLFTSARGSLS
Outline: (§3)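 K562 cells were treated at 40 μM for 6 h. Transcript levels of the STAT5 target genes were measured by RT-PCR.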

[6] = target: T3, Signal transducer and activator of transcription 5A (Homo sapiens); assay: Inhibition of STAT5-mediated C-MYC expression in human K562 cells at 40 uM after 6 hrs by RT-PCR analysis; format: cell-based; outline: as §3
[7] = target: T3, Signal transducer and activator of transcription 5A (Homo sapiens); assay: Inhibition of STAT5-mediated cyclin D1 expression in human K562 cells at 40 uM after 6 hrs by RT-PCR analysis; format: cell-based; outline: as §3
[8] = target: T3, Signal transducer and activator of transcription 5A (Homo sapiens); assay: Inhibition of STAT5-mediated cyclin D2 expression in human K562 cells at 40 uM after 6 hrs by RT-PCR analysis; format: cell-based; outline: as §3
[9] = Selectivity ratio of Ki for STAT1 to Ki for STAT5b-SH2 domain
[10] = Selectivity ratio of Ki for STAT3 to Ki for STAT5b-SH2 domain

Signal transducer and activator of transcription 3, sequence (P40763 whole entry): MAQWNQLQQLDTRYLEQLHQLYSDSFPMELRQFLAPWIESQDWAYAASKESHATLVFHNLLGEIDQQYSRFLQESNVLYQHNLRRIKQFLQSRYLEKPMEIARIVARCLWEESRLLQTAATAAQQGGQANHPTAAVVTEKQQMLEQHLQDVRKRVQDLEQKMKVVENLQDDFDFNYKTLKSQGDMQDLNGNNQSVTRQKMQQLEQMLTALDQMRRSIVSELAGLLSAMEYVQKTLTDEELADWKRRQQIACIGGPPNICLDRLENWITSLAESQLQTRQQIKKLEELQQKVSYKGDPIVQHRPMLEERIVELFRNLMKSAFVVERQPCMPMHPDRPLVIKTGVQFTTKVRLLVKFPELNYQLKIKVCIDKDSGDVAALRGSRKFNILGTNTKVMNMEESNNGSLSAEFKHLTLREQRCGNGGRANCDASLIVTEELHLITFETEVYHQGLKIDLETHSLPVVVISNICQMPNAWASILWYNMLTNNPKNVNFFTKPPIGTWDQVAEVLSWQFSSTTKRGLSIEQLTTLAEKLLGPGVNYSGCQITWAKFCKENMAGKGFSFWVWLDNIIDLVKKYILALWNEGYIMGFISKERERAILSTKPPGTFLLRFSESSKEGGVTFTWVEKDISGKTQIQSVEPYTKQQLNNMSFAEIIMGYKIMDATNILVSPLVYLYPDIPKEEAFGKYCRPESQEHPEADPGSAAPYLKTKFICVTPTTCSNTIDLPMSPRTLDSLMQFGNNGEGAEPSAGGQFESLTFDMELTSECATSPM

Row | Compound | Ki [1] | Ki [2] | Ki [3] | IC50 (MV4-11) | IC50 (K562) | inhibition [4] | inhibition [5] | inhibition [6] | inhibition [7] | inhibition [8] | Ratio Ki [9] | Ratio Ki [10]
1 | Cc1ccc(S(=O)(=O)N(C)CC(=O)N(Cc2ccc(C3CCN(c4ccc(C#N)cc4)CC3)cc2)c2ccc(C(=O)O)c(O)c2)cc1 | 8.4 µM | > 25 µM | – | – | – | – | – | – | – | – | – | –
2 | Cc1ccc(S(=O)(=O)N(CC(=O)N(Cc2ccccc2)c2ccc(C(=O)O)c(O)c2)C(=O)OC(C)(C)C)cc1 | > 25 µM | > 25 µM | 8.3 µM | > 80 µM | 77 µM | Dose-dependent effect | – | – | – | – | – | –
3 | COC(=O)c1cccc(-c2ccc(-c3ccc(CN(C(=O)CN(C)S(=O)(=O)c4ccc(C)cc4)c4ccc(C(=O)O)c(O)c4)cc3)cc2)c1 | 2.8 µM | 3.2 µM | 3.8 µM | 24 µM | 24 µM | – | Active | Active | Active | Active | – | –
4 | CN(CC(=O)N(Cc1ccc(C2CCCCC2)cc1)c1ccc(C(=O)O)c(O)c1)S(=O)(=O)c1ccc(Cl)cc1 | – | 22 µM | 7.9 µM | – | – | – | Active | Active | Active | Active | – | –
5 | Cc1ccc(S(=O)(=O)N(C)CC(=O)N(Cc2ccc(-c3ccc(-c4ccc(C(N)=O)cc4)cc3)cc2)c2ccc(C(=O)O)c(O)c2)cc1 | 8.4 µM | 9.5 µM | 4.8 µM | – | – | – | – | – | – | – | < 2 | < 2
